# Assay outcomes: PubChem BioAssay, Columbia University Molecular Screening Center
# The full list was thinned out, with hits kept by preference.
# INS promoter act – TRM-6 insulin promoter activation. activation, % at 2 µM. TRM-6 cells (human fetal islet line), insulin promoter eGFP reporter, imaging; plate-scaled: unstimulated 0, stimulated control 100. AID 1296. 0.81% of 130,000 active;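 active = activation at 2 µM above a set limit, confirmed on inspection of the cell images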;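 also: share of cells whose green reporter signal exceeds an intensity cutoff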
#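 test system = TRM-6 insulin promoter–eGFP reporter cells | benchmarks = stimulated versus unstimulated wells as plate controls | read-out basis = percent cells above green-intensity threshold, converted to percent activation versus plate controls | detection = fixed-cell fluorescence microscopy, eGFP plus Hoechst | incubation = tamoxifen pre-incubation 15 h overnight, then compound exposure 48 h at 37 °C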
# Numbers stand for hits; i = inactive; [ ] = another dose, or the depositor's remark.
SMILES,INS promoter act
CCc1nc(SCC(=O)Nc2nnc(CC)s2)c2c(C)c(C)sc2n1,254
O=C(COC(=O)C1c2ccccc2Oc2ccccc21)NC1CCS(=O)(=O)C1 (configuration not stated),i
Cc1[nH]nc2c1C(c1cc(Br)cs1)C(C#N)=C(N)O2 (configuration not stated),i
CCOC(=O)c1cc2sccc2n1CC(=O)C(C)(C)C,213.3
CC1=C/C(=N\Nc2ccccc2[N+](=O)[O-])CC(C)(C)C1,i
Cc1cc(NC(=O)CN2C(=O)C3CC=CCC3C2=O)no1 (configuration not stated),i
O=C1C(Cl)=C(NCCc2ccccc2)C(=O)N1CCc1ccccc1,i
Cc1ccc(C(=O)Nc2cccc(C(=O)NCc3ccco3)c2)cc1,i
Cc1cccc(NC(=O)C2CCN(c3nccc(C)n3)CC2)c1,i
Cc1nc(SCC(O)CO)c([N+](=O)[O-])[nH]1 (configuration not stated),i
Cc1ccc(Sc2ncccc2COC(=O)NC(C)C)cc1,i
FC(F)(F)c1cc(-c2ccco2)nc2ncnn12,i
Cc1ccc(-n2c(Cn3nc(C(F)F)cc3C(F)F)n[nH]c2=S)cc1,i
Cc1nn(-c2ccccc2)c2c1C1(C(=O)N(C)c3ccccc31)C(C#N)=C(N)O2 (configuration not stated),i
COc1ccc(OC(C)C(=O)Nc2cccc(OC)c2)cc1 (configuration not stated),i
CC(=O)N(c1ccc(C(C)C)cc1)C1C=CS(=O)(=O)C1 (configuration not stated),i
CCSc1nnc(NS(=O)(=O)c2ccc(C)cc2)s1,i
CS(=O)(=O)c1ccc(S(=O)CC(=O)OCc2ccccc2)c([N+](=O)[O-])c1 (configuration not stated),i
O=C(c1ccc([N+](=O)[O-])c(CS(=O)(=O)c2ccc(Cl)cc2)c1)N1CCCCC1,i
O=C(COC(=O)Cc1cccc(C(F)(F)F)c1)Nc1ccc2c(c1)OCCO2,i
CCOc1cc(N(CC)CC)ccc1/C=C(/C#N)c1nc2ccccc2[nH]1,233
CCCSc1nnc(Cn2c(=O)sc3ccccc32)n1C,i
COc1ccc(NC2CC(=O)N(c3cccc(C)c3)C2=O)cc1 (configuration not stated),600
O=C(NC1CCCc2ccccc21)C1CCN(c2nnc(-n3cccc3)s2)CC1 (configuration not stated),185.7
Cc1noc(C)c1CSc1nnc(C)c(=O)[nH]1,i
SMILES,INS promoter act
CCC(C(=O)NC(C)(C)C)N(C(=O)Cn1nnc(-c2cccs2)n1)c1cnc2ccccc2c1 (configuration not stated),i
CCCCN(C(=O)Cn1nnc2ccccc21)C(C(=O)NCCOC)c1ccccc1 (configuration not stated),i
Cc1nnc(SCCN2CCOCC2)c2nn(-c3ccccc3F)c(C)c12,i
CCOc1cccc(OCCOc2ccccc2[N+](=O)[O-])c1,i
CC(=O)/C(C(=N)N1CCN(c2cccc(Cl)c2)CC1)=C(\C)O,i
O=C(O)C1C2C=CC3(CN(Cc4ccncc4)C(=O)C13)O2 (configuration not stated),i
COc1ccc(N2CCN(C(=O)CCNC(=O)c3ccccc3)CC2)cc1,i
O=S(=O)(Cc1cccc(C(F)(F)F)c1)c1ncn[nH]1,i
CCC(C)NC(=O)c1cc(C)no1 (configuration not stated),121
O=C(Cc1ccccc1)N/N=C/c1ccc(-c2ccc([N+](=O)[O-])cc2)o1,i
Cc1ccc2nc(NC(=O)c3ccc(OCC4CCCO4)cc3)sc2c1 (configuration not stated),i
Cc1onc(-c2ccccc2)c1C(=O)N1CCCN(C(=O)c2c(-c3ccccc3)noc2C)CC1,i
CC1CCN(c2ccccc2NC(=S)NC(=O)c2ccco2)CC1,230.0
COc1ccccc1N1CCN(c2ccc([N+](=O)[O-])cc2Cl)CC1,i
Cc1ccc(S(=O)(=O)N2CCN(C(=O)CN3CCOCC3)C2C(C)C)cc1 (configuration not stated),500
CN(C)S(=O)(=O)c1ccc(N2CCCC2)c(C(=O)Nc2nc(-c3ccc(F)c(F)c3)cs2)c1,414.3
CC(=O)c1c(C(C)=O)c(C)n(-c2ccc(O)cc2)c1C,i
O=C(c1ccccn1)N(CC1CCCO1)C1(C(=O)NC2CCCCC2)CCCCC1 (configuration not stated),i
C/C(CC(=O)Nc1ccc(OCc2ccccc2)cc1)=N\NC(=O)C(=O)Nc1ccc(C)c(Cl)c1,i
COc1ccc(C2Nc3ccccc3C(=O)N2Cc2ccccc2)cc1CSc1ccccn1 (configuration not stated),i
Cc1ccccc1Nc1ncccc1C(=O)N1CCOCC1,i
CC(C)CN=C(NS(=O)(=O)c1ccccc1)C(Cl)(Cl)Cl,i
O=C(COC(=O)c1ccc(CO)cc1)NCc1cccs1,i
CCOC(=O)c1c(NC(=O)C2CCN(S(=O)(=O)c3cccs3)CC2)sc(C)c1C,454
CCOP(=O)(O)c1ccccc1OCCCCCOc1ccccc1P(=O)(O)OCC,i
SMILES,INS promoter act
COc1ccc2c(C)cc(SCC#N)nc2c1,167
CC(C)(C)OC(=O)N[C@@H](Cc1ccccc1)c1nnc(SCC(=O)c2ccc(Cl)cc2)o1,507
COc1ccc(-c2nc(CN(CC3CCC(=O)N3)C(C)C)c(C)o2)c(C)c1C (configuration not stated),i
Cc1c(N(C(=O)CNC(=O)c2ccccc2)C2(C(=O)NC3CCCCC3)CCCCC2)c(=O)n(-c2ccccc2)n1C,i
O=C(Cn1nnc(-c2cccs2)n1)N1c2ccccc2Sc2ccc(C(F)(F)F)cc21,i
Cn1c2c(c(=O)n(C)c1=O)C(c1ccccc1OC(F)F)C1=C(CCCC1=O)N2 (configuration not stated),i
CCOc1ccc2c(c1)/C(=C(\C(Cl)=C(Cl)Cl)[N+](=O)[O-])N2,376
O=C(Nc1ccncc1)c1cccs1,i
COc1ccccc1N1CCN(c2cc(N3CCCC3)nc(C)n2)CC1,i
O=S(=O)(NC1CCCC1)c1cccc(S(=O)(=O)N2CCC(n3nnc4ccccc43)CC2)c1,157
COCCn1cnnc1SCC(=O)Nc1ccc(Br)cc1F,i
COc1ccc(C2OC(=O)c3ccccc3S2)cc1 (configuration not stated),i
O=C(CCc1c[nH]c2ccccc12)NCC(=O)Nc1ccc(F)c(F)c1F,i
COc1ccc(C2Nc3ccccc3C(=O)N2c2ccccc2)cc1COc1ccccn1 (configuration not stated),220.0
COc1ccc(C(=O)N(C)c2c(C)n(C)n(-c3ccccc3)c2=O)cc1OC,i
COc1cc(S(=O)(=O)N2CCN(C(=O)c3ccccc3F)CC2)c(OC)cc1NC(C)=O,i
Cc1ccc(CO/N=C\Cc2snc(Sc3ncc(C(F)(F)F)cc3Cl)c2C#N)cc1,i
O=C(COc1ccc(S(=O)(=O)N2CCCC2)cc1Cl)NCc1ccc2c(c1)OCO2,i
O=C(c1cc(C2CC2)nc2ccc(Br)cc12)N1N=C(C(F)F)CC1(O)C(F)F (configuration not stated),i
O=C(CNc1cc(S(=O)(=O)N2CCCC2)ccc1OCC(F)(F)F)Nc1cccc(C(F)(F)F)c1,i
COc1ccc(S(=O)(=O)N(C)CC(=O)N2CCOCC2)cc1Cl,462
Cc1cc(C)n2nc(CCc3ccccc3)nc2n1,i
OCC[C@H]1C[C@H](O)[C@@H](O)[C@@]2(CCCCO2)O1,i
Cc1nn(Cc2ccccc2)c(C)c1NC(=O)CCCn1nc([N+](=O)[O-])c(Cl)c1C,i
COc1cccc(C(=O)NCC(=O)n2nc(C)cc2C)c1,i
O=C(O)CCC1COc2ccccc2O1 (configuration not stated),i
Cc1cc(NS(=O)(=O)c2ccc(NC(=O)NC(C)(C(F)(F)F)C(F)(F)F)cc2)no1,i
